Source: ChEMBL document CHEMBL2331233, “Rational design, efficient syntheses and biological evaluation of N,N'-symmetrically bis-substituted butylimidazole analogs as a new class of potent Angiotensin II receptor blockers” (Eur J Med Chem, 2013)

Experiments:
[1] = target: T1, Type-1 angiotensin II receptor (Homo sapiens, UniProt P30556); test: Displacement of [125I-Sar1-Ile8]-ANG2 from human Angiotensin 2 type-1 receptor expressed in HEK293 cells after 1 hr by gamma counting analysis; type: cell-based
T1 sequence (P30556 whole entry): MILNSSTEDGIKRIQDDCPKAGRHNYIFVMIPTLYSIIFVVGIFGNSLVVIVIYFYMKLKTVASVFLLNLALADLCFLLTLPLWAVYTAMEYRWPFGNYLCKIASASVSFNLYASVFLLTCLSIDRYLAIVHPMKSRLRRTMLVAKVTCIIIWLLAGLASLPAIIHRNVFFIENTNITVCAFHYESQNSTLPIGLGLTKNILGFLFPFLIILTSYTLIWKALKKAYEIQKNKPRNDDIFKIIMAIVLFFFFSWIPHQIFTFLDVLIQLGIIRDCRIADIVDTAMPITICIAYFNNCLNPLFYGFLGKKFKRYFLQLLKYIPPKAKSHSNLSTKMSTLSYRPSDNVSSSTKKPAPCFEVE
Procedure, shortened: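 Membranes from HEK 293 cells stably transfected with human AT1 receptor (Geneticin 700 µg/mL selection) incubated in buffer B (50 mM Tris–HCl, 1 mM EDTA, 10 mM MgCl2, 0.2% BSA, bacitracin, aprotinin, pH 7.4) with 100,000–120,000 cpm radioligand and increasing analog concentrations, 1 h, 24 °C; GF/C filtration. Nonspecific binding with 1000 nM [Sar1-Ile8]ANGII. One-site nonlinear fit gives -log IC50; 2–4 experiments.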

[2] = Antagonist activity at Angiotensin 2 type-1 receptor in Wistar rat uterus assessed as suppression of ANG2-induced contraction

Work on `CCCCc1n(Cc2ccc(-c3ccccc3-c3nn[nH]n3)cc2)cc[n+]1Cc1ccc(-c2ccccc2-c2nn[nH]n2)cc1` yielded an IC50 [1] of 1700 nM.

In the case of `CCCCc1c[n+](Cc2ccc(-c3ccccc3-c3nn[nH]n3)cc2)c(CO)n1Cc1ccc(-c2ccccc2-c2nn[nH]n2)cc1.[Br-]`, the pA2 [2] is reported as 8.58 and the IC50 [1] is reported as 4.27 nM.

Work on `CCCCc1c[n+](Cc2ccc(-c3ccccc3C(=O)O)cc2)c(CO)n1Cc1ccc(-c2ccccc2C(=O)O)cc1` yielded an IC50 [1] of 501 nM.

`CCCCc1c[n+](Cc2ccc(-c3ccccc3-c3nn[n-]n3)cc2)cn1Cc1ccc(-c2ccccc2-c2nn[n-]n2)cc1.[Br-].[Na+].[Na+]` gave a pA2 [2] of 8.45 and an IC50 [1] of 2.88 nM.

For `CCCCc1c(Cl)[n+](Cc2ccc(-c3ccccc3-c3nn[nH]n3)cc2)cn1Cc1ccc(-c2ccccc2-c2nn[nH]n2)cc1`, the IC50 [1] was 832 nM.

`CCCCc1c[n+](Cc2ccc(-c3ccccc3-c3nn[n-]n3)cc2)cn1Cc1ccc(-c2ccccc2-c2nn[nH]n2)cc1` showed an IC50 [1] of 0.912 nM.

For `CCCCc1c(Br)[n+](Cc2ccc(-c3ccccc3-c3nn[nH]n3)cc2)cn1Cc1ccc(-c2ccccc2-c2nn[nH]n2)cc1`, the IC50 [1] was 708 nM.

Work on `CCCCc1n(Cc2ccc(-c3ccccc3-c3nn[nH]n3)cc2)c(CO)c(Cl)[n+]1Cc1ccc(-c2ccccc2-c2nn[nH]n2)cc1` yielded an IC50 [1] of 417 nM.

Work on `CCCCc1c(Cl)[n+](Cc2ccc(-c3ccccc3-c3nn[nH]n3)cc2)c(CO)n1Cc1ccc(-c2ccccc2-c2nn[nH]n2)cc1` yielded an IC50 [1] of 6460 nM.

`CCCCc1c(Br)[n+](Cc2ccc(-c3ccccc3-c3nn[nH]n3)cc2)c(CO)n1Cc1ccc(-c2ccccc2-c2nn[nH]n2)cc1.[Br-]` showed a pA2 [2] of 7.13 and an IC50 [1] of 42.7 nM.

In the case of `CCCCc1c[n+](Cc2ccc(-c3ccccc3-c3nn[nH]n3)cc2)cn1Cc1ccc(-c2ccccc2-c2nn[nH]n2)cc1`, the IC50 [1] is reported as 0.347 nM.

`CCCCc1c[n+](Cc2ccc(-c3ccccc3C(=O)O)cc2)cn1Cc1ccc(-c2ccccc2C(=O)O)cc1` showed an IC50 [1] of 331 nM.
